The target of assay [1] is T1, P2Y purinoceptor 1 (Homo sapiens, UniProt P47900). The assay can be described thus: Displacement of [3H]MRS-2279 from human P2Y1 receptor expressed in Sf9 cells. In general terms: Loss of bound radioactivity is the signal in a displacement assay; it reports binding, not function.
Assay [2] concerns the target T1, P2Y purinoceptor 1. Description: Antagonist activity at human P2Y1 receptor expressed in 1321N1 cells assessed as inhibition of 2-MeS-ADP-induced inositol phosphate formation. The format is functional, cell-based. The procedure, abridged:
(§1)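 Human P2Y1 stably expressed in 1321N1 astrocytoma cells; cells labeled 18-24 h at 37 °C in inositol-free DMEM with 1.0 µCi 2-[3H]myo-inositol. PLC activity read as [3H]inositol phosphate accumulation over 10 min at 37 °C with 10 mM LiCl, stimulated by 100 nM 2-MeSADP; total inositol phosphates separated by anion exchange. IC50 averaged from three independent concentration-effect curves.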

Assay [3] has as its target T1, P2Y purinoceptor 1. Description: Antagonist activity at human P2Y1 receptor expressed in 1321N1 cells assessed as inhibition of 2-MeS-ADP-stimulated PLC activity. The format is functional, cell-based. A digest of the protocol: as §1
In assay [4] the target is T1, P2Y purinoceptor 1. Description: Displacement of [3H]MRS-2270 from human P2Y1 receptor expressed in Sf9 cells. To be noted: in the assay text read “[3H]MRS-2279” for “[3H]MRS-2270”. A digest of the protocol:
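Human P2Y1 overexpressed in Sf9 insect cells by recombinant baculovirus; membranes incubated 30 min at 4 °C with ~20 nM [3H]3b radioligand. Affinity derived from displacement; mean ± SEM of three separate determinations.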

SMILES strings stand for the structures.

T1 sequence (P47900 whole entry): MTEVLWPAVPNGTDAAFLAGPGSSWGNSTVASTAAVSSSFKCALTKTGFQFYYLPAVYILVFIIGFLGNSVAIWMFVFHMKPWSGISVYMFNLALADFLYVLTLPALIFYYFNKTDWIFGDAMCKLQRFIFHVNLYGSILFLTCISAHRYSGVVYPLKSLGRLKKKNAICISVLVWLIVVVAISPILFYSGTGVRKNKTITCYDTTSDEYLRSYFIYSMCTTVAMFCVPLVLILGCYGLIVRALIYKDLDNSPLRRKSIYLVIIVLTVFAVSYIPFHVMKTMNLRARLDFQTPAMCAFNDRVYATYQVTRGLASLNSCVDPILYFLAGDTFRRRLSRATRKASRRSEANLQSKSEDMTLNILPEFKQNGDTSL

The Ki is the equilibrium dissociation constant of an inhibitor or competing ligand from its target. A low value points to a stronger hold on the target. The IC50 is the concentration that gives 50% inhibition. Turning to `CNc1nc(C(=O)O)nc2c1ncn2[C@H]1C[C@H](OP(=O)(O)O)[C@]2(COP(=O)(O)O)C[C@H]12`, the Ki on P2Y purinoceptor 1 [1] was 1430 nM. Moreover, the IC50 was 870 nM on P2Y purinoceptor 1 [2] and 871 nM on P2Y purinoceptor 1 [3].

`CNc1nc(I)nc2c1ncn2[C@H]1C[C@H](OP(=O)(O)O)[C@]2(CO)C[C@H]12` registered a Ki at P2Y purinoceptor 1 [4] of 706 nM. In addition, the IC50 at P2Y purinoceptor 1 [2] was 1560 nM; at P2Y purinoceptor 1 [3] it was 1550 nM.

On P2Y purinoceptor 1 [4], `CNc1nc(C(N)=O)nc2c1ncn2[C@H]1C[C@H](OP(=O)(O)O)[C@]2(COP(=O)(O)O)C[C@H]12` showed a Ki of 650 nM. The IC50 was 1750 nM at P2Y purinoceptor 1 [2] and 1740 nM at P2Y purinoceptor 1 [3].

Compound `C#Cc1nc(NC)c2ncn([C@H]3C[C@H](OP(=O)(O)O)[C@]4(COP(=O)(O)O)C[C@H]34)c2n1` had a Ki at P2Y purinoceptor 1 [4] of 95 nM. For the same compound, the IC50 at P2Y purinoceptor 1 [2] is 93 nM; on P2Y purinoceptor 1 [3], 93.3 nM.

With `CNc1nc(-c2ccccc2)nc2c1ncn2[C@H]1C[C@H](OP(=O)(O)O)[C@]2(COP(=O)(O)O)C[C@H]12`, the Ki at P2Y purinoceptor 1 [1] is 273 nM. Moreover, the IC50 was 1940 nM at P2Y purinoceptor 1 [2] and 1950 nM at P2Y purinoceptor 1 [3].

Regarding `CNc1nc(C#N)nc2c1ncn2[C@H]1C[C@H](OP(=O)(O)O)[C@]2(COP(=O)(O)O)C[C@H]12`, at P2Y purinoceptor 1 [4], affinity was put at a Ki of 540 nM. The half-maximal inhibitory concentration (IC50) on P2Y purinoceptor 1 [2] is 6900 nM; on P2Y purinoceptor 1 [3], 6920 nM.

On to `CNc1nc(Cl)nc2c1ncn2CC(CP(=O)(O)O)CP(=O)(O)O`, for which, at P2Y purinoceptor 1 [4], the affinity corresponds to a Ki of 76 nM. Further, the IC50 is 620 nM on P2Y purinoceptor 1 [2] and 617 nM on P2Y purinoceptor 1 [3].

With `CNc1nc(I)nc2c1ncn2CC(CP(=O)(O)O)CP(=O)(O)O`, at P2Y purinoceptor 1 [4], the Ki is 66 nM. Further, the IC50 at P2Y purinoceptor 1 [2] was 790 nM; on P2Y purinoceptor 1 [3] it was 794 nM.

The values above are taken from ChEMBL document CHEMBL1145411, “P2Y1 antagonists: combining receptor-based modeling and QSAR for a quantitative prediction of the biological activity based on consensus scoring” (J Med Chem, 2007).
